Experimental findings from ChEMBL document CHEMBL3792331, “Identification and synthesis of potent and selective pyridyl-isoxazole based agonists of sphingosine-1-phosphate 1 (S1P1)” (Bioorg Med Chem Lett, 2016) are described below.

A short description of series [1]: Selectivity index, ratio of EC50 for agonist activity at human S1P3 receptor expressed in EDG3-Ga15-bla HEK293T cell membranes to EC50 for agonist activity at human S1P1 receptor expressed in CHO cell membranes. The format is cell-based. In short, it runs like this: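 S1P3/S1P1 ratio of GTPγ[35S] EC50s. Membranes from EDG3-Ga15-bla HEK293T (S1P3) or S1P1/CHO cells, […], 0.2 nM final [35S]GTP. HEPES pH 7.5 buffer with MgCl2, NaCl, EGTA, DTT, GDP, BSA and saponin. 45 min at room temperature, filtration read-out. Each EC50 taken at 50% of the compound's own Ymax.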

The next series concerns Plasma. Nature of the series: Ratio of plasma concentration Lewis rat at 1 mg/kg, po after 4 hrs to plasma concentration Lewis rat at 1 mg/kg, po after 24 hrs. The class given is ADME, organism-based. The note with it: in vivo. In short, it runs like this: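 Lewis rats given 1.0 mg/kg orally as solution or suspension in vehicle. Plasma drug concentration measured in blood drawn at 4 h and 24 h; 4 h/24 h ratio taken from these values.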

Series [2] has as its target Sphingosine 1-phosphate receptor 1 (Homo sapiens, UniProt P21453). Nature of the series: Agonist activity at human S1P1 receptor expressed in CHO cell membranes assessed as stimulation of [35S]GTPgamma binding incubated for 45 mins by liquid scintillation counting method. In short, it runs like this: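 Membranes from S1P1/CHO cells (S1P1) or EDG3-Ga15-bla HEK293T cells (S1P3), final protein […], with 3-fold compound dilutions. Buffer: 20 mM HEPES pH 7.5, 10 mM MgCl2, 150 mM NaCl, 1 mM EGTA, 1 mM DTT, GDP, 0.1% fatty acid free BSA, saponin. [35S]GTP 0.2 nM final. Room temperature, 45 min. Filtered, washed with water, dried 60 °C. EC50 taken at 50% of each compound's Ymax.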

The test system of series [3] is Rattus norvegicus. As to the kind of experiment: Reduction in circulating lymphocytes in Lewis rat at 1 mg/kg, po after 24 hrs. The format is functional. The essentials: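 Healthy Lewis rats dosed orally with test article as solution or suspension in vehicle, or vehicle alone. Blood drawn at 4 h and 24 h. Circulating lymphocyte percentage measured by hematology analyzer, expressed as reduction versus the vehicle group. Group average, n = 3–4.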

A further series has as its system CHO. As to the kind of experiment: Selectivity index, ratio of EC50 for agonist activity at human S1P5 receptor to EC50 for agonist activity at human S1P1 receptor expressed in CHO cell membranes. The class given is cell-based.
Series [4] can be described thus: Protein binding in mouse plasma. The format is ADME, cell-free. To be noted: read-out: PPB (converted).
A short description of series [5]: Protein binding in dog plasma. The class given is ADME, cell-free, Canis lupus familiaris. The note with it: read-out: PPB (converted).
The target in the next series is hERG (KCNH2) (Homo sapiens, UniProt Q12809). As to the kind of experiment: Inhibition of human ERG at 10 uM by patch clamp assay.
The species named for a further series is Homo sapiens. As to the kind of experiment: Inhibition of sodium channel (unknown origin) at 10 uM under 1 and 4 Hz condition by patch clamp assay.
A further series concerns the target T1, Cytochrome P450 2C8 (Homo sapiens, UniProt P10632).
T1 sequence (P10632 whole entry): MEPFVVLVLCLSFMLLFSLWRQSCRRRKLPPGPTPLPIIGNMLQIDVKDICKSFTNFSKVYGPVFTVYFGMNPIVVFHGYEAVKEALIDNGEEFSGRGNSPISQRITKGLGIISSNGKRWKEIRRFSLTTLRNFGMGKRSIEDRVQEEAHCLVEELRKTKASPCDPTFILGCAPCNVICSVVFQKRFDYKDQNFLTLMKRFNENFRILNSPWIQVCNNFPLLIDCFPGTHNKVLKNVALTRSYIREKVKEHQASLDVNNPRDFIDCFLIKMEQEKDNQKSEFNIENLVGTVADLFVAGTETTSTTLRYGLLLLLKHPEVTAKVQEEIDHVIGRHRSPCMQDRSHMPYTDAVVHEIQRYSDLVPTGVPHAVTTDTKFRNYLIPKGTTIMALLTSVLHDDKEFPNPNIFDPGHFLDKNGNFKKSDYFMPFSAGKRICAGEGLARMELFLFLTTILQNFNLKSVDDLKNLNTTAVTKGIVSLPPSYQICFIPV
As to the kind of experiment: Inhibition of CYP2C8 (unknown origin). The format is ADME.

A further series deals with Cytochrome P450 2C19 (Homo sapiens, UniProt P33261). As to the kind of experiment: Inhibition of CYP2C19 (unknown origin). The class given is ADME.
Series [6] is described as follows: Clearance in mouse at 2 mg/kg, iv. The format is ADME, organism-based. To be noted: in vivo.
The nature of series [7]: Volume of distribution at steady state in mouse at 2 mg/kg, iv. The class given is ADME, organism-based. To be noted: in vivo, read-out: Vdss. The essentials: (§1)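 Multi-species pharmacokinetic study with separate iv and oral dosing arms. Steady-state volume of distribution was taken from the iv arm: 2 mg/kg in mouse and rat, 1 mg/kg in cynomolgus monkey and dog. Oral doses in the same study were 5 mg/kg in mouse and rat and 1 mg/kg in monkey and dog.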

Series [8] concerns Rattus norvegicus. Nature of the series: Clearance in rat at 2 mg/kg, iv relative to hepatic blood flow. The format is ADME, organism-based, Liver. The note with it: in vivo.
Series [9] can be described thus: Volume of distribution at steady state in rat at 2 mg/kg, iv. To be noted: in vivo, read-out: Vdss. The class given is ADME, organism-based. The essentials: as §1
Series [10] in a line: Oral bioavailability in rat at 5 mg/kg. The class given is ADME, organism-based. The note with it: in vivo.
The subject of series [11] is Rattus norvegicus. As to the kind of experiment: Ratio of Cmax to Cmin in rat at 5 mg/kg, po. The format is ADME, organism-based. To be noted: in vivo.
A short description of series [12]: Half life in cynomolgus monkey at 1 mg/kg, iv. The class given is ADME, organism-based, Macaca fascicularis. To be noted: in vivo.
A short description of series [13]: Clearance in cynomolgus monkey at 1 mg/kg, iv. The class given is ADME, organism-based, Macaca fascicularis. The note with it: in vivo.
The nature of series [14]: Oral bioavailability in cynomolgus monkey at 1 mg/kg. The format is ADME, organism-based, Macaca fascicularis. The note with it: in vivo.
Series [15] is described as follows: Half life in dog at 1 mg/kg, iv. The class given is ADME, organism-based, Canis lupus familiaris. The note with it: in vivo.
Series [16] in a line: Oral bioavailability in dog at 1 mg/kg. The class given is ADME, organism-based, Canis lupus familiaris. The note with it: in vivo.
Series [17] has as its system Rattus norvegicus. As to the kind of experiment: Anti-inflammatory activity in Lewis rat complete Freund's adjuvant-induced arthritis model of human rheumatoid arthritis assessed as reduction in hind paw swelling at 0.5 and 3 mg/kg, po QD for 21 days starting at day 0 by plethysmometry. The format is functional, organism-based. The essentials: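 Male Lewis rats given complete Freund's adjuvant with heat-killed Mycobacterium butyricum subcutaneously at the tail base. Dosed orally once daily for 21 days from day 0. Hind paw volume measured by water displacement plethysmometry at baseline and over three weeks; increase above baseline calculated. Compared with vehicle, p<0.05.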

Sequence of Sphingosine 1-phosphate receptor 1 (P21453 whole entry): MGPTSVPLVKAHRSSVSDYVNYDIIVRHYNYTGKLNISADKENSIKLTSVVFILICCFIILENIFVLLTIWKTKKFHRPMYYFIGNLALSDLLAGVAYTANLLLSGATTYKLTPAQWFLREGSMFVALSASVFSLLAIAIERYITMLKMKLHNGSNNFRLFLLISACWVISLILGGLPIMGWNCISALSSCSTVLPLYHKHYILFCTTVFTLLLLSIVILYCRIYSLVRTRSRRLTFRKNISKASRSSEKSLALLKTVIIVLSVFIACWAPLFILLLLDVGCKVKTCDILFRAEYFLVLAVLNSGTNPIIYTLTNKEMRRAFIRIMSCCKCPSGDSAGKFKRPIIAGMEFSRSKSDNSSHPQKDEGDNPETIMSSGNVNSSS
Sequence of Cytochrome P450 2C19 (P33261 whole entry): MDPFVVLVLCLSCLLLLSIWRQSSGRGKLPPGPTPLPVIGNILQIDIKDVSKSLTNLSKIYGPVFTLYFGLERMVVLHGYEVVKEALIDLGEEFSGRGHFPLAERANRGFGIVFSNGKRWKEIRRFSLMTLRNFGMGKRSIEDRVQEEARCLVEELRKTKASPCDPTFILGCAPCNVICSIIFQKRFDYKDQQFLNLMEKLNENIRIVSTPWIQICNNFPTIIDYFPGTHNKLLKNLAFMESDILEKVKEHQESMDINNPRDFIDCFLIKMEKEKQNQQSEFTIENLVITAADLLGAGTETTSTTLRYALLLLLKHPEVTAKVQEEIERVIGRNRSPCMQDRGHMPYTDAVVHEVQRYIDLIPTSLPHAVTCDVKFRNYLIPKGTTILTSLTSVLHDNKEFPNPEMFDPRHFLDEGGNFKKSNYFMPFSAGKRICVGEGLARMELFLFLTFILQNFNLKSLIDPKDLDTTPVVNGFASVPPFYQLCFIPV
Sequence of hERG (KCNH2) (Q12809 whole entry): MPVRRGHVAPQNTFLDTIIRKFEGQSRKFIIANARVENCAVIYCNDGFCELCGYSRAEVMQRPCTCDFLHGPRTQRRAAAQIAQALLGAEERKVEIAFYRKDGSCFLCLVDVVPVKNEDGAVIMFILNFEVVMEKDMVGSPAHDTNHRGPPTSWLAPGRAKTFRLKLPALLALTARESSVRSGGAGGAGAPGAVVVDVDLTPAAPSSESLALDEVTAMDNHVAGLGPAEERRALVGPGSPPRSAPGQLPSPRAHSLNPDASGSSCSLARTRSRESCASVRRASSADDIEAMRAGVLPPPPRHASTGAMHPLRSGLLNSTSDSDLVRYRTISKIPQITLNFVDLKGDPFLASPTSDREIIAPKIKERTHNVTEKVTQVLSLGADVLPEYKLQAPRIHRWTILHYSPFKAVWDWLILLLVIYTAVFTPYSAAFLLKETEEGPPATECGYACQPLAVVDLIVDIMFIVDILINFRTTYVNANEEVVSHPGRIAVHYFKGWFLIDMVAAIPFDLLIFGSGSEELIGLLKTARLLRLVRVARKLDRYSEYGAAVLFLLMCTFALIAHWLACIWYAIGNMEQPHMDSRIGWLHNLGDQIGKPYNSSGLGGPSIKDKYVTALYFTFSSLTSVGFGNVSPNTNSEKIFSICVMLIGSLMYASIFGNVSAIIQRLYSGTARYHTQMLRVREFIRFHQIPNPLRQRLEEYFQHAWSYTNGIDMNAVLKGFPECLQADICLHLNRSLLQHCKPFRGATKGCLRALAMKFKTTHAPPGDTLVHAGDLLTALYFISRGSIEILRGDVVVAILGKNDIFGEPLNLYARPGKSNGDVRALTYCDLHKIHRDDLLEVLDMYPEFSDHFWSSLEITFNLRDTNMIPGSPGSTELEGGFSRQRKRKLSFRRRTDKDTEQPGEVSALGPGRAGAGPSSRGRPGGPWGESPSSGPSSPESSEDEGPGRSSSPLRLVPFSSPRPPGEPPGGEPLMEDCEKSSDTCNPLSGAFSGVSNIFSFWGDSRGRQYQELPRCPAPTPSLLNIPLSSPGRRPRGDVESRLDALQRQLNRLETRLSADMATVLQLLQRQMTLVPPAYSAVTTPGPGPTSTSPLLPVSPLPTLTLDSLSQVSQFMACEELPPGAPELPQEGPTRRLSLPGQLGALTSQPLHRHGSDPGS

Consider `O=C(O)C1CN(Cc2ccc(-c3noc(-c4onc(-c5ccccn5)c4C(F)(F)F)n3)cc2)C1`, for which the results for the Ratio EC50 (in [1]; in the series on CHO) were 4100 and 3.2, respectively. Also, the Ratio stood at 47 with Plasma and 26 in the series on Rattus norvegicus [11]. In addition, in series [2], the EC50 was determined as 0.00071 µM. Moreover, the inhibition in vivo at 1 mg/kg in the series with Rattus norvegicus [3] was found to be 80%. Besides, the fraction unbound in series [4] is 0.006; in series [5] it was 0.274. On hERG (KCNH2), at 10 µM the inhibition was 13%. This compound also had an inhibition in the series listed under Homo sapiens of less than 5%. The IC50 on Cytochrome P450 2C8 and on Cytochrome P450 2C19 was greater than 40 µM throughout. Besides, the clearance in series [6] turned out to be 0.018 L/h/kg; in series [13], 0.84 L/h/kg. The Vd in series [7] turned out to be 0.1 L/kg; in [9], 0.4 L/kg. Besides, the CL in the series on Rattus norvegicus [8] was found to be 1.4%. Also, the bioavailability in series [10] turned out to be 100%; in [14] it was 12%; in series [16] it was 87%. Moreover, the half-life in series [12] was 1.1 h; in [15], 6.1 h. Moreover, in the series with Rattus norvegicus [17], the Activity result is “Dose-dependent effect”.
